Calls of active or inactive are those of the source.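 Rule for the calls, unless noted: active = fluorescence slope higher than the sample average by over 3 SD (cut at about -0.22 in these data, passing the limit was not always enough); inactive = the rest.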
Tests used:
[1] = inhibitors of TNFa-induced NFkB p65 translocation, primary screen, imaging, HUVEC, MLSMR starter and 10KST1 sets (AID 438;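 active = inhibition above 20% together with a positive visual image hit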;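 note: compound added about 3h40 before a 20 min TNFalpha stimulation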;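 for inhibition: signal is the nuclear over cytoplasmic p65 intensity ratio per well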); conditions: HUVEC TNFa-induced p65 nuclear translocation; cell count: measured here: nuclei count (cytotoxicity indicator), at 2.08 µM; inhibition: at 2 µM, stronger effect = higher value, 0% TNFa-plus-vehicle, 100% no-TNFa wells
[2] = endothelial E-selectin expression blockers – imaging, HUVEC, immunofluorescence, MLSMR starter and 10KST1 sets, primary screen (AID 487;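 active = visually confirmed hit in the image check and inhibition above 20%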;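 for inhibition: signal is fraction of cell area covered by stained E-selectin grains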;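 for nuclei count: 100% = median nuclei count of all wells on the same plate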); conditions: HUVEC TNFalpha-induced E-selectin immunofluorescence imaging, at 2 µM; inhibition: stronger effect = higher value; nuclei count: measured here: cell number, toxicity
[3] = Primary imaging screen for DUSP6 inhibitors that restore phospho-Erk in transfected HeLa cells, chemical complementation (AID 609;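 active = compounds giving at least 50% inhibition in the cell-based MKP-3 phosphatase rescue imaging test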;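 for inhibition: phospho-Erk level distribution per well compared with pooled transfected vehicle control wells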); conditions: HeLa MKP-3 transfected, phospho-Erk imaging KS statistic, at 10 µM, cells stimulated with TPA for 15 min
[4] = biological target: Dual specificity protein phosphatase 6 (Homo sapiens) (UniProt Q16828); experiment: as above; conditions: HeLa MKP-3 transfected, phospho-Erk imaging KS statistic; at 10 µM; stronger effect = higher value; cells stimulated with TPA for 15 min
Chain of Dual specificity protein phosphatase 6 (Homo sapiens) (Q16828 whole entry, looked up): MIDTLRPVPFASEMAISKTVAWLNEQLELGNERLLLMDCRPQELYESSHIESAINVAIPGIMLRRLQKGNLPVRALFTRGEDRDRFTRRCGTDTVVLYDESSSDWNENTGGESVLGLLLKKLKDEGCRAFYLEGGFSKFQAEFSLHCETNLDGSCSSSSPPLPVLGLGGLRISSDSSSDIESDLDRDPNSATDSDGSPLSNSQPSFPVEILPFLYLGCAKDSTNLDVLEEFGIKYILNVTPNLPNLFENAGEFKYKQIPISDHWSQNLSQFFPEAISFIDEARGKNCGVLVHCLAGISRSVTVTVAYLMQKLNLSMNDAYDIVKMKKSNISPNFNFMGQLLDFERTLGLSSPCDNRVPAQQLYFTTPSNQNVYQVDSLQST

[5] = biological target: Voltage-gated potassium channel subunit beta-2 (Rattus norvegicus) (UniProt P62483); experiment: inhibitors of rat Kvbeta2 reductase activity – biochemical, NADPH fluorescence, primary screen (AID 622); conditions: recombinant KvBeta, 4-cyanobenzaldehyde reduction, at 10 µM, stronger effect = higher value;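 note: slope of raw intensity against log time taken from 70 to 1610 s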
Chain of Voltage-gated potassium channel subunit beta-2 (Rattus norvegicus) (P62483 whole entry, looked up): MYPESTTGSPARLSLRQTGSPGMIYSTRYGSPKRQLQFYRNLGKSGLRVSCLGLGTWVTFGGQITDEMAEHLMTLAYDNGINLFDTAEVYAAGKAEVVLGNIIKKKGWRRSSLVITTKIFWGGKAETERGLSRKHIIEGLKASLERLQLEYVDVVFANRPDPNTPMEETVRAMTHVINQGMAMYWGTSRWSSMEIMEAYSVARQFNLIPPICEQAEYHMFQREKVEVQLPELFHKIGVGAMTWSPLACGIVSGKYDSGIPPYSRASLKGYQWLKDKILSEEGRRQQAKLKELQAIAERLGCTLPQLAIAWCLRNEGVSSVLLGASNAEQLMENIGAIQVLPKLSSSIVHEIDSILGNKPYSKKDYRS

[6] = biological target: Voltage-gated potassium channel subunit beta-2 (Rattus norvegicus) (UniProt P62483); experiment: enhancers of rat Kvbeta2 NADPH turnover – biochemical, NADPH fluorescence, primary screen (AID 623;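 active = NADPH fluorescence slope more negative than the mean of all samples by about 3 SD, 99.7% confidence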;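 note: fluorescence intensity change per second fitted from 20 to 320 s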); conditions: Recombinant KvBeta, NADPH fluorescence decrease slope, 10 min; at 10 µM; stronger effect = lower value
[7] = biological target: Alpha-2C adrenergic receptor (Homo sapiens) (UniProt P18825); experiment: compounds altering alpha2C-coupled GIRK flux – cell-based, HEK293 alpha2C/GIRK1/2, thallium flux, primary screen (AID 624;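 active = fluorescence slope after compound addition differing from the mean of all screened samples at 99.7% confidence, in either direction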;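 note: slope of fluorescence ratio to pre-addition baseline per second over 15 to 24 s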); conditions: thallium flux BTC fluorescence, at 10 µM, actives lie on both sides
Chain of Alpha-2C adrenergic receptor (Homo sapiens) (P18825 whole entry, looked up): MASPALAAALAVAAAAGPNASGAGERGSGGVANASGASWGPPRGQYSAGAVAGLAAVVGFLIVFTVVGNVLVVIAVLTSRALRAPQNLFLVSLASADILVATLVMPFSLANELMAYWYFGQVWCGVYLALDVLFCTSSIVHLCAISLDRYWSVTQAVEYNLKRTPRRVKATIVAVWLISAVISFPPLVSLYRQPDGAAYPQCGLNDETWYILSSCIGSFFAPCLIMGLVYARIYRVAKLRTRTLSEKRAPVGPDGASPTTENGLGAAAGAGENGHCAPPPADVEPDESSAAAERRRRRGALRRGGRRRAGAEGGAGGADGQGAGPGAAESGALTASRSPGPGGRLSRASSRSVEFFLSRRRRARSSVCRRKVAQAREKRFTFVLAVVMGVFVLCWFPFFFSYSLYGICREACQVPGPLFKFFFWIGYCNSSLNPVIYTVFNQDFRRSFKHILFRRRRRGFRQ

[8] = inhibitors of larval lipid processing in zebrafish, primary screen, whole organism, PED6 fluorescence, gall bladder and intestine (AID 686;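 active = a full or partial loss of lipid-probe fluorescence in the fish gall bladder, intestine or both, judged by eye; inactive = no fluorescence loss, or compound toxic to the fish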;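 note: larvae 5 to 7 days old with five fish per well; signal comes from phospholipase A2 cleavage of quenched PED6 carried via bile; overnight exposure to compound and PED6 before scoring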); conditions: Zebrafish larvae PED6 lipid processing, fluorescence scoring; screened at 20 µM (by protocol)
Procedure, shortened: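 Also added: quenched phospholipase substrate PED6, 100 nM final, ingested by larvae; System: zebrafish larvae, 5-7 d; Quantity: 5 larvae per well; Compound: 20 µM single dose; Schedule: overnight compound and PED6 incubation; Read-out: visual per-well fluorescence inhibition score; Measured by: By-eye fluorescence microscopy; Medium: E3.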

[9] = loss of swimming-algae plug formation – whole organism, Chlamydomonas reinhardtii, WT vs cilia-less mutant, absorbance, 96-well, primary screen (AID 463189;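 active = inhibition at or above 50% relative to wild type and mutant plate controls; inactive = inhibition below 50%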;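 note: 0% = wild type cc124 cells in DMSO and 100% = ciliumless bld1 mutant cells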); conditions: Chlamydomonas reinhardtii gravitaxis, OD600 absorbance, 2 days; at 10 µM; stronger effect = higher value
[10] = measured here: cell density z-score
[11] = measured here: nuclear c-Myc green intensity z-score
[12] = measured here: nuclear pErk red intensity z-score, stronger effect = higher value

| Structure (SMILES) | cell count [1] | inhibition [1] | inhibition [2] | nuclei count [2] | z-score [3, 10] | z-score [3, 11] | z-score [3, 12] | inhibition [4] | fluorescence slope [5] | NADPH fluorescence slope [6] | slope [7] | outcome [8] | inhibition [9] |
| --- | --- | --- | --- | --- | --- | --- | --- | --- | --- | --- | --- | --- | --- |
| CCOC(=O)CSc1nnc2n(C3CCCCC3)c(=O)c3c4c(sc3n12)CCCC4 | 650 | -11.4% (inactive) | -104% (inactive) | 146% | -1.05 | -0.745 | -0.835 | 1.75% (inactive) | -0.533 (inactive) | -0.0001 (inactive) | 0.00612 (inactive) | inactive | -1.33% (inactive) |
| Cc1ccc(C2C(C(=O)c3cc4ccccc4o3)=C(O)C(=O)N2CCN(C)C)o1 (centres undefined) | 352 | -3% (inactive) | 23.2% (inactive) | 101% | -1.49 | 2.05 | -0.073 | -6.48% (inactive) | -0.443 (inactive) | -2.4e-05 (inactive) | 0.00982 (inactive) | inactive | -11.1% (inactive) |
| CCN(CC)CCN1C(=O)C(=O)/C(=C(/O)c2ccc(C)cc2)C1c1cccnc1 (centres undefined) | 390 | -0.5% (inactive) | -20.8% (inactive) | 113% | 0.619 | -0.778 | 0.527 | -5.89% (inactive) | -0.426 (inactive) | -5.7e-05 (inactive) | 0.00669 (inactive) | inactive | 8.05% (inactive) |
| CCCOc1ccc(/C(O)=C2/C(=O)C(=O)N(CCN(C)C)C2c2ccncc2)cc1 (centres undefined) | 434 | -4.1% (inactive) | -139% (inactive) | 154% | 1.88 | 0.199 | -1.31 | -4.7% (inactive) | -0.418 (inactive) | -6.3e-05 (inactive) | 0.00564 (inactive) | inactive | 8.14% (inactive) |
| N#CC1=C(SCC(=O)c2ccccc2)NC2=C(C(=O)CCC2)C1c1ccco1 (centres undefined) | 310 | -8% (inactive) | -43.4% (inactive) | 91.7% | -2.24 | 2.65 | -0.86 | 1.42% (inactive) | -0.435 (inactive) | -3.2e-05 (inactive) | 0.00719 (inactive) | inactive | -15.7% (inactive) |
| CCOP(=O)(c1ccccc1)c1nc(-c2ccccc2C)oc1N1CCCCC1 (centres undefined) | 603 | -2.4% (inactive) | -34% (inactive) | 167% | -0.907 | 0.675 | 1.07 | 13.2% (inactive) | -0.49 (inactive) | -0.000125 (inactive) | 0.00422 (inactive) | inactive | 56.6% (active) |
| O=c1oc2c3c4c(cc2c(C(F)(F)F)c1CCN1CCOCC1)CCCN4CCC3 | 507 | -1% (inactive) | -59.8% (inactive) | 160% | -0.81 | 0.512 | -1.2 | -4.78% (inactive) | -0.315 (inactive) | -4.5e-05 (inactive) | 0.0309 (active) | inactive | -7.21% (inactive) |
| CC(=O)OC12CC3CC(C1)C(=NO)C(C3)C2 | 541 | -10.2% (inactive) | -145% (inactive) | 127% | 1.34 | -0.992 | -0.795 | 33.7% (inactive) | -0.512 (inactive) | -2.1e-05 (inactive) | 0.00472 (inactive) | inactive | 39.2% (inactive) |
| COc1ccc(C(=O)CSC2=C(C#N)C3(CCCCC3)C(C#N)=C(N)N2)cc1 | 705 | -13.2% (inactive) | -25.4% (inactive) | 192% | -0.688 | 1.18 | 0.232 | 2.71% (inactive) | -0.393 (inactive) | -3.2e-05 (inactive) | 0.00422 (inactive) | inactive | -3.04% (inactive) |
| COc1cc2c(C(=O)N3CCN(c4ccccc4)CC3)c(C)oc2cc1Br | 539 | -0.9% (inactive) | -65.1% (inactive) | 139% | 1.72 | -0.592 | -0.944 | 10.5% (inactive) | -0.532 (inactive) | -2.7e-05 (inactive) | 0.00643 (inactive) | inactive | 1.23% (inactive) |
| Cn1c(=O)c2c3c(sc2n2c(SCC(N)=O)nnc12)CC(C(C)(C)C)CC3 (centres undefined) | 508 | -9.7% (inactive) | -30% (inactive) | 91.7% | 1.25 | -0.417 | 0.675 | 3.56% (inactive) | -0.371 (inactive) | 6.2e-07 (inactive) | 0.00521 (inactive) | inactive | 92.5% (active) |
| Cn1nnnc1SCC(=O)NCC(=O)c1ccccc1 | 527 | -4.5% (inactive) | -74.2% (inactive) | 146% | 0.246 | -1.91 | 0.111 | -7.01% (inactive) | -0.527 (inactive) | -6.9e-05 (inactive) | 0.00467 (inactive) | inactive | 10.2% (inactive) |
| COc1ccc(Nc2cc(C)nc3ccccc23)cc1 | 467 | -5.2% (inactive) | 36% (inactive) | 118% | 0.29 | 0.934 | -1.53 | 4.72% (inactive) | -0.429 (inactive) | -2.1e-05 (inactive) | 0.00465 (inactive) | inactive | 17.6% (inactive) |

— PubChem BioAssay
